According to ChEMBL document CHEMBL1147446, “Antagonists of human CCR5 receptor containing 4-(pyrazolyl)piperidine side chains. Part 3: SAR studies on the benzylpyrazole segment” (Bioorg Med Chem Lett, 2004):

Experiments:
in vivo [1] = conditions: dog, plasma, iv, 0.5 mg/kg
[2] = Half life in dog (dosed as a mixture of five compounds at 0.5 mpk each via iv only); format: ADME, organism-based, Canis lupus familiaris; conditions: in vivo
How it was run: (§1)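 Dogs received a five-compound cassette by iv only, 0.5 mpk of each compound.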

Canis familiaris [3] = assay: […] AUCN in dog (dosed as a mixture of five compounds at 0.5 mpk each via iv only); format: ADME, organism-based, Canis lupus familiaris; conditions: in vivo
Canis familiaris [4] = assay: Oral AUCN in dog (dosed at 0.5 mpk iv ); conditions: in vivo, 0.5 mg/kg
HeLa [5] = assay: Antiviral activities in a cell culture HIV-1 infectivity inhibition assay using HeLa cells plus 50% normal human serum; format: functional
[6] = Plasma clearance in dog (dosed as a mixture of five compounds at 0.5 mpk each via iv only); format: ADME, organism-based, Canis lupus familiaris; conditions: read-out: Clp
How it was run: as §1

in vivo [7] = conditions: dog
[8] = In vitro antiviral activity using peripheral blood mononuclear cell (PBMC) HIV-1 spread assay; format: functional; conditions: Homo sapiens
[9] = target: Sodium-dependent noradrenaline transporter (Homo sapiens) (UniProt P23975); assay: Inhibitory activity against human adrenergic norepinephrine transporter at 10 uM
[10] = target: L-type calcium channel, benzothiazepine site (Rattus norvegicus, UniProt P22002+P27732+Q02485); assay: Inhibition of binding to rat L-type Calcium channel benzothiazepine site at 10 uM; format: functional
HeLa [11] = assay: Antiviral activities in a cell culture HIV-1 infectivity inhibition assay using HeLa cells; format: functional; conditions: Homo sapiens
in vivo [12] = conditions: rat
Canis familiaris [13] = assay: […] AUCN in dog ( (dosed as a mixture of five compounds at 0.5 mpk each via iv only); format: ADME, organism-based, Canis lupus familiaris; conditions: in vivo
[14] = Inhibitory activity against rat Na+ channel site 2 at 10 uM
in vivo [15] = conditions: rat, plasma
[16] = target: Sodium-dependent dopamine transporter (Homo sapiens, UniProt Q01959); assay: Inhibitory activity against human dopamine transporter at 10 uM
D(3) dopamine receptor = D(3) dopamine receptor (Homo sapiens, UniProt P35462); assay: Inhibitory activity against human dopamine receptor D3 at 10 uM
in vivo [17] = conditions: rat; remark: listed apart in the source
[18] = In vitro antiviral activity using peripheral blood mononuclear cell (PBMC) HIV-1 spread assay in presence of 50% normal human serum; format: functional
[19] = target: C-C chemokine receptor type 5 (Homo sapiens, UniProt P51681); assay: Inhibitory concentration for displacement of [125I]-MIP-1 alpha from recombinant human CC chemokine receptor 5 (CCR5) expressed in CHO cell; format: cell-based
How it was run: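 Competitive binding to CCR5 on CHO cell membranes, read as displacement of [125I]-labeled MIP-1α. IC50 values are means of triplicate determinations. Standard errors were normally <15% within an assay. Assay-to-assay variation was within ±2-fold, judged from a standard compound.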

HeLa [20] = assay: Inhibition of HIV-1 infectivity using BAL-1 strain against HeLa cell line was determined; format: functional; conditions: Homo sapiens
[21] = target: Voltage-gated inwardly rectifying potassium channel KCNH2 (Homo sapiens, UniProt Q12809); assay: Binding affinity against hERG Voltage-gated potassium channel subunit Kv11.1
Sequence of Voltage-gated inwardly rectifying potassium channel KCNH2 (Q12809 whole entry): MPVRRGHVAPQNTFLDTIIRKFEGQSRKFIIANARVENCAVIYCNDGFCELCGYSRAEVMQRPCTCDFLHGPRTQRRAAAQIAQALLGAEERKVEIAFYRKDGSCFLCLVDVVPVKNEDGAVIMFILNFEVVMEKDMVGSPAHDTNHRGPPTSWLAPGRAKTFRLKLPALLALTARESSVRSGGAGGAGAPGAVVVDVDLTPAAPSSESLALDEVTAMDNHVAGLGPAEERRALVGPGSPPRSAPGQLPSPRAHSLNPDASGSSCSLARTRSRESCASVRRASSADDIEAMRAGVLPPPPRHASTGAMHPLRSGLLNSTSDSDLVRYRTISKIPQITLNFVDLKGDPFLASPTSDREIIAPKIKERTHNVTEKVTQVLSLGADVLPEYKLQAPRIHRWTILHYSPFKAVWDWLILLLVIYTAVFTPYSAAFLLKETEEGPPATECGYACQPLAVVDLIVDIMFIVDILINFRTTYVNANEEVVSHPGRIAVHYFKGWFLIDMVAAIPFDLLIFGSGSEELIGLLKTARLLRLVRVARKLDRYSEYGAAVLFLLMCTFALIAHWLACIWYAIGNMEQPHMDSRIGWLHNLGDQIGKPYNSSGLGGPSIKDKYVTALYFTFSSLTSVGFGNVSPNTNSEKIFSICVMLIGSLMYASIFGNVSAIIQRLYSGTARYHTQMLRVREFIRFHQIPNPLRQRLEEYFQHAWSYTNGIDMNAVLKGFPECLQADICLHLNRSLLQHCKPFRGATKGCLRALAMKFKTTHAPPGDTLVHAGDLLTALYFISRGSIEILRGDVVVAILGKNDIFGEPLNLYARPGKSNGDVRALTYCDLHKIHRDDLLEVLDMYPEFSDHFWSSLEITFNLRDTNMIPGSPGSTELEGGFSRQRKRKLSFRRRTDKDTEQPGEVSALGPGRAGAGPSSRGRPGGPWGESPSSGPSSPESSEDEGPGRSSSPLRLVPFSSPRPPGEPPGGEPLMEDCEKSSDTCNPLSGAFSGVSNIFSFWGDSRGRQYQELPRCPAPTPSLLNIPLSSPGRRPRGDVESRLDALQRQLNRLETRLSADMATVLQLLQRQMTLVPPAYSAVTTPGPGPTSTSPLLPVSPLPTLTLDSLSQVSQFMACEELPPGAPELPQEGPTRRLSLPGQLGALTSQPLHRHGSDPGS

Sequence of C-C chemokine receptor type 5 (P51681 whole entry): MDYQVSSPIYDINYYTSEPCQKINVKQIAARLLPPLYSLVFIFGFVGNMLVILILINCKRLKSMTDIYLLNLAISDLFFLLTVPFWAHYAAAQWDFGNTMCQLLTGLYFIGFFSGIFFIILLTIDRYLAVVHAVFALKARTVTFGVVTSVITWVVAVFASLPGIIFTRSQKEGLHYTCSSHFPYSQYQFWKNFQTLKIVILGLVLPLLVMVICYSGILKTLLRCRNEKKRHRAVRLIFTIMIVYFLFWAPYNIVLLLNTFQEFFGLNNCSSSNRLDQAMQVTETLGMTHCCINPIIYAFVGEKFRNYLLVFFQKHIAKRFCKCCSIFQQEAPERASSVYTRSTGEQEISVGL
Sequence of D(3) dopamine receptor (P35462 whole entry): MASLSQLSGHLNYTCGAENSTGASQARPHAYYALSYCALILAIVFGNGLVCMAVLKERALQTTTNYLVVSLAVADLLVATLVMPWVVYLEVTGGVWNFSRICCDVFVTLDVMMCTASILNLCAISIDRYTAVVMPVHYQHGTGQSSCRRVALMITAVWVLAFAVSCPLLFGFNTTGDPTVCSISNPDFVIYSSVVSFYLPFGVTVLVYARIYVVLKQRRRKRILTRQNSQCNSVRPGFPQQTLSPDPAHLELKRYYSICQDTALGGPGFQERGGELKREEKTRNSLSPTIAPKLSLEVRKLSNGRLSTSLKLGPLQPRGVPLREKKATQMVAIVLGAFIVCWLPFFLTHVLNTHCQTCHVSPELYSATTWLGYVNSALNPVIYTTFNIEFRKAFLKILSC
Sequence of Sodium-dependent noradrenaline transporter (Homo sapiens) (P23975 whole entry): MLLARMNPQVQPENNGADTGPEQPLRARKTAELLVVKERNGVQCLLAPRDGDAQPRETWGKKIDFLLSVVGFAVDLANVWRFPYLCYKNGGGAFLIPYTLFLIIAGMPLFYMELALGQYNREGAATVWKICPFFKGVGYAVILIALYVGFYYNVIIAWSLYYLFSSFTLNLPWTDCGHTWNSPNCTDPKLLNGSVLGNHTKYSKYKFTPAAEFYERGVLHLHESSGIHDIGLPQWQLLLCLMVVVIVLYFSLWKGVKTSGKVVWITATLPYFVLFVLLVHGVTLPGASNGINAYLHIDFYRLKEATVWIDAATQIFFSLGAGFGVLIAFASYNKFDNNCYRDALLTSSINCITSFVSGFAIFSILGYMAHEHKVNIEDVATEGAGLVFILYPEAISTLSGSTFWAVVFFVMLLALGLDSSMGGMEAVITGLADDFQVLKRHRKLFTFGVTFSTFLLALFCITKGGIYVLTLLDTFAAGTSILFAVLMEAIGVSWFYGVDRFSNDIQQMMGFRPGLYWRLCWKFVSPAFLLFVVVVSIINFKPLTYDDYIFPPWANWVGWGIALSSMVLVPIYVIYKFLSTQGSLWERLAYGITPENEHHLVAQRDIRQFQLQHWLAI
Sequence of Sodium-dependent dopamine transporter (Q01959 whole entry): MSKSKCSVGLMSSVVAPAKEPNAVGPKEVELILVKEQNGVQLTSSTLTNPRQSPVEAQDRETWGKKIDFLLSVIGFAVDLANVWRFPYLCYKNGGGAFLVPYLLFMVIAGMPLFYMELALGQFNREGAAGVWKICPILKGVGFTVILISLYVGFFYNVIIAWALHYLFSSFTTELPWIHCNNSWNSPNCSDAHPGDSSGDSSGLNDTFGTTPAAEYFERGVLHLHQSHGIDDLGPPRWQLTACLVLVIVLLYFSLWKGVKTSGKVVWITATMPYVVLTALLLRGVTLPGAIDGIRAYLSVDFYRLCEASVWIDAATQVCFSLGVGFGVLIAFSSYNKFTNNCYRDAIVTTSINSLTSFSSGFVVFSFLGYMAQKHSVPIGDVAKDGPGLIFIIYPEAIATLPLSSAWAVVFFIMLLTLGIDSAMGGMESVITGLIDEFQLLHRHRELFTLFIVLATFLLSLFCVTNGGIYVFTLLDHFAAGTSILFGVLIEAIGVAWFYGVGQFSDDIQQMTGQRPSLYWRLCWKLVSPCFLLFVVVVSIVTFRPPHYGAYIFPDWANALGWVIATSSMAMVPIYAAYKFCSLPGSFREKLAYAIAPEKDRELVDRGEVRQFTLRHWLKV

| half-life [2] [h] | clearance [6] [mL/min/kg] | IC90 (HeLa [11]) [nM] | half-life (in vivo [12]) [h] | clearance (in vivo [15]) [mL/min/kg] | bioavailability (in vivo [17]) [%] | IC50 [19] [nM] | Structure (SMILES) | IC90 (HeLa [5]) [nM] | Ki [21] [nM] | other results |
| --- | --- | --- | --- | --- | --- | --- | --- | --- | --- | --- |
| 0.75 | 25 | – | – | – | – | – | CCn1nc(Cc2ccccc2)cc1C1CCN(C[C@H]2CN([C@@H](C(=O)O)C(C)(C)C)C[C@@H]2c2cccc(F)c2)CC1 | 100 | – | clearance (in vivo [1]): 13 mL/min/kg; AUC N (Canis familiaris [3]): 1.2 uM hr dose-1; AUC N (Canis familiaris [4]): 2.3 µM hr dose-1; half-life (in vivo [7]): 0.64 h |
| 3.1 | 3.8 | 0.4 | 2.3 | 8.8 | 41 | 1.1 | CC[C@H](C)[C@H](C(=O)O)N1C[C@H](CN2CCC(c3cc(Cc4ccc(OC(F)(F)F)cc4)nn3CC)CC2)[C@@H](c2cccc(F)c2)C1 | 33 | – | IC95 [8]: 2.5 nM; inhibition [9]: 42%; inhibition at 10 µM [10]: 46%; AUC N (Canis familiaris [13]): 6.8 uM hr dose-1; IC50 [14]: 1200 nM; IC50 [16]: 3600 nM; IC50 (D(3) dopamine receptor): 2700 nM; IC95 [18]: 20 nM |
| – | – | – | – | – | – | – | CCn1nc(Cc2ccccc2)cc1C1CCN(C[C@H]2CN([C@@H](C(=O)O)C3CCCCC3)C[C@@H]2c2ccccc2)CC1 | – | – | IC90 (HeLa [20]): 0.4 nM |
| – | – | – | 0.54 | – | 13 | – | CC[C@H](C)[C@H](C(=O)O)N1C[C@H](CN2CCC(c3cc(Cc4ccccc4)nn3CC)CC2)[C@@H](c2cccc(F)c2)C1 | 100 | 30000 | – |
| – | – | 0.4 | 1.3 | 5.3 | 18 | 0.3 | CCn1nc(Cc2ccc(-c3ccccc3)cc2)cc1C1CCN(C[C@H]2CN([C@@H](C(=O)O)C3CCCCC3)C[C@@H]2c2cccc(F)c2)CC1 | 11 | 400 | – |
